# Published values of several laboratories.
# Compare with care: the assays were run in different laboratories.
# Effect on: microbial growth
SMILES,organism,test,system,setting,MIC
CCCCCCC/C=C/C(=O)N1C(=O)/C(=C(\O)c2ccncc2)C(=O)C1CC(C)C (stereo not drawn),Stenotrophomonas maltophilia,,ATCC13637,,200 µg/mL
Cc1ncc([N+](=O)[O-])n1CCO,Bifidobacterium,agar dilution,,48 h,> 16 µg/mL
C/C(=C\c1ccc(C#N)cc1)C(=O)Nc1ccc(C(=O)N[C@@H](CC(N)=O)C(=O)Nc2ccc(C(=O)Nc3ccc(C(=O)Nc4ccc(C(=O)O)cc4)c(O)c3OC(C)C)cc2)cc1,Klebsiella aerogenes,,DSM30053,,0.25 µg/mL
C[C@@H](O)[C@H]1C(=O)N2C(C(=O)O)=C(S[C@@H]3CN[C@H](C(=O)N(C)C)C3)[C@H](C)[C@H]12,Stenotrophomonas maltophilia,broth dilution,,clinical isolate,> 64 µg/mL
O=C1NC(=S)N/C1=C\c1c2ccccc2c(-c2ccc(N(c3ccccc3)c3ccccc3)cc2)c2ccccc12,Streptococcus pyogenes,broth dilution,ATCC19615,,> 1000 µg/mL
CCCCCCC/C=C/C(=O)N1C(=O)/C(=C(\O)c2ccc(OCOCCOC)cc2)C(=O)C1CC(C)C (stereo not drawn),Stenotrophomonas maltophilia,,ATCC13637,,200 µg/mL
CC(C)Oc1c(NC(=O)c2ccc(NC(=O)[C@H](CC(N)=O)NC(=O)c3ccc(NC(=O)c4ccc(C#N)cn4)cc3)cc2)ccc(C(=O)Nc2ccc(C(=O)O)cc2)c1O,Klebsiella aerogenes,,DSM30053,,0.25 µg/mL
O=C1NC(=S)N/C1=C\c1ccc(-c2ccc(N(c3ccccc3)c3ccccc3)cc2)c2ccccc12,Streptococcus mutans,broth dilution,ATCC25175,,> 1000 µg/mL
CNC(=O)c1cc(Oc2ccc(NC(=O)Nc3ccc(Cl)c(C(F)(F)F)c3)cc2)ccn1,Klebsiella aerogenes,,DSM30053,,> 100 µM
O=C1NC(=S)S/C1=C\c1ccc(-c2ccc(N(c3ccccc3)c3ccccc3)cc2)cc1,Streptococcus mutans,broth dilution,ATCC25175,,1000 µg/mL
CCCCCCC/C=C/C(=O)N1C(=O)/C(=C(\O)C2CCNCC2)C(=O)C1CC(C)C (stereo not drawn),Stenotrophomonas maltophilia,,ATCC13637,,25 µg/mL
O=C1NC(=S)S/C1=C\c1ccc(-c2ccc(N(c3ccccc3)c3ccccc3)cc2)c2ccccc12,Streptococcus mutans,broth dilution,ATCC25175,,1000 µg/mL
O=C(O)c1cn(C2CC2)c2cc(N3CCNCC3)c(F)cc2c1=O,Klebsiella aerogenes,,DSM30053,,0.125 µg/mL
CCCCCCC/C=C/C(=O)N1C(=O)/C(=C(/C)O)C(=O)C1CCC(=O)O (stereo not drawn),Stenotrophomonas maltophilia,,ATCC13637,,200 µg/mL
O=c1[nH]c(NCc2ccc(Cl)c(Cl)c2)nc2ncn(CCN3CCOCC3)c12,Bifidobacterium,agar dilution,,48 h,> 32 µg/mL
